Activity calls are given as the source filed them. The rule behind the calls is not given here.
What was measured:
[1] = Toxicity in ip dosed BDF1 mouse assessed as animal killed administered as single dose; settings: in vivo
Leukemia cell [2] = experiment: Antitumor activity against DBA/2J mouse Friend erythroleukemia cells allografted ip dosed DBA/2 mouse assessed as increase in host survival time administered on days 1, 2 and 3 after tumor transplantation; format: functional, organism-based
Leukemia cell [3] = experiment: Induction of cell differentiation in DBA/2J mouse Friend erythroleukemia cells assessed as proportion of hemoglobin containing cells at IC50 concentration for antiproliferative effect after 3 days by benzidine peroxide staining; format: functional, cell-based
Procedure, shortened: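 Exponentially growing cells seeded at 10^5 cells/mL in DMEM with 10% fetal calf serum at 37 °C and 10% CO2, incubated 3 days with the analogue. Ethanol vehicle final ≤0.125%. Hemoglobin-containing cells scored by benzidine peroxide stain. Controls received no drug or the inducer bis(acetyl)diaminopentane.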

[4] = Antiproliferative activity against DBA/2J mouse Friend erythroleukemia cells after 3 days by cell counter; format: functional, cell-based; settings: Leukemia cell, 72 h
Procedure, shortened: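 Log-phase suspension cultures in DMEM with 10% fetal calf serum, penicillin/streptomycin, 37 °C, 10% CO2, seeded at 10^5 cells/mL. Continuous exposure to a range of concentrations for 3 days. Water-insoluble agents given in ethanol (final ≤0.125%). Cells counted by Coulter counter. IC50 is the concentration giving 50% inhibition of multiplication versus vehicle-treated controls.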

[5] = Inhibition of bis(acetyl)diaminopentane-induced cell differentiation in DBA/2J mouse Friend erythroleukemia cells assessed as proportion of hemoglobin containing cells at 1 mM after 3 days by benzidine peroxide staining (reference value: 82.2 +/- 2.4%); format: functional; settings: Leukemia cell, 72 h
[6] = Inhibition of cell growth of DBA/2J mouse Friend erythroleukemia cells at 1 mM after 3 days in presence of bis(acetyl)diaminopentane; format: functional; settings: Leukemia cell, 72 h
Procedure, shortened: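 Log-phase Friend erythroleukemia cells (DBA/2J origin) were seeded at 10⁵ cells/mL in DMEM plus 10% fetal calf serum at 37 °C under 10% CO₂. Analogue at 1 mM was combined with the inducer bis(acetyl)diaminopentane at 4.5 mM. After 3 days, cell numbers were counted with a Coulter counter to give percent cytostasis.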

[7] = Inhibition of cell growth of DBA/2J mouse Friend erythroleukemia cells at 4 uM after 3 days in presence of bis(acetyl)diaminopentane; format: functional; settings: Leukemia cell, 72 h
Procedure, shortened: (§1)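 Exponentially growing cells seeded at 10^5 cells/mL, exposed for 3 days to 4.5 mM bis(acetyl)diaminopentane together with the analogue. Cell numbers counted by Coulter counter. Cytostasis expressed relative to untreated control cultures.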

[8] = Inhibition of cell growth of DBA/2J mouse Friend erythroleukemia cells at 0.4 mM after 3 days in presence of bis(acetyl)diaminopentane; format: functional; settings: Leukemia cell, 72 h; procedure, shortened: as §1
[9] = Bis(acetyl)diaminopentane-induced cell differentiation in DBA/2J mouse Friend erythroleukemia cells assessed as proportion of hemoglobin containing cells at 0.4 mM after 3 days by benzidine peroxide staining (reference value: 82.2 +/- 2.4%); settings: Leukemia cell, 72 h

SMILES | LD50 [1] [µmol/kg] | Activity (Leukemia cell [2]) | Activity (Leukemia cell [3]) | IC50 [4] [µM] | inhibition at 1000 µM [5] [%] | inhibition at 1000 µM [6] [%] | inhibition at 4 µM [7] [%] | inhibition at 400 µM [8] [%] | benzidine-positive cells % at 400 µM [9] [%]
O=C(CCl)N[C@@H]1[C@@H](O)[C@@H](O)[C@@H](CO)O[C@H]1O | 1500 | inactive | – | – | – | – | – | – | –
CC(=O)OC[C@H]1O[C@@H](OC(C)=O)[C@H](NC(=O)CCl)[C@@H](OC(C)=O)[C@@H]1OC(C)=O | 940 | inactive | inactive | 8 | – | – | – | – | –
O=C(CF)N[C@@H]1[C@@H](O)[C@H](O)[C@@H](CO)O[C@H]1O | 180 | inactive | inactive | 1000 | 69.5 | 83 | – | – | –
CC(=O)OC[C@H]1O[C@@H](OC(C)=O)[C@H](NC(=O)CF)[C@@H](OC(C)=O)[C@@H]1OC(C)=O | 170 | inactive | inactive | 60 | – | – | – | – | –
CC(=O)OC[C@H]1O[C@@H](OC(C)=O)[C@H](NC(=O)CBr)[C@@H](OC(C)=O)[C@@H]1OC(C)=O | 210 | inactive | inactive | 3 | – | – | – | – | –
CC(=O)OC[C@H]1O[C@@H](OC(C)=O)[C@H](NC(=O)CF)[C@@H](OC(C)=O)[C@H]1OC(C)=O | 980 | inactive | inactive | 60 | – | – | – | – | –
CC(=O)OC[C@H]1O[C@@H](OC(C)=O)[C@H](NC(=O)CCl)[C@@H](OC(C)=O)[C@H]1OC(C)=O | 670 | inactive | inactive | 15 | – | – | – | – | –
O=C(CBr)N[C@@H]1[C@@H](O)[C@@H](O)[C@@H](CO)O[C@H]1O | 1700 | inactive | – | – | – | – | – | – | –
CC(=O)N[C@H]1[C@H](OC(C)=O)O[C@H](COC(C)=O)[C@@H](OC(C)=O)[C@@H]1OC(C)=O | – | inactive | – | 400 | – | – | – | – | –
CC(=O)OC[C@H]1O[C@@H](OC(C)=O)[C@H](NC(=O)CBr)[C@@H](OC(C)=O)[C@H]1OC(C)=O | 220 | inactive | inactive | 4 | – | – | 83 | – | –
O=C(O)CF [FLUOROACETATE] | 100 | inactive | – | – | – | – | – | – | –
O=C(CBr)N[C@@H]1[C@@H](O)[C@H](O)[C@@H](CO)O[C@H]1O | > 2400 | inactive | – | – | – | – | – | – | –
O=C(CCl)N[C@@H]1[C@@H](O)[C@H](O)[C@@H](CO)O[C@H]1O | 2000 | inactive | inactive | 400 | – | – | – | 83 | 24
O=C(CF)N[C@@H]1[C@@H](O)[C@@H](O)[C@@H](CO)O[C@H]1O | 740 | inactive | – | – | – | – | – | – | –
NC(=O)CCl | – | inactive | – | 200 | – | – | – | – | –

Reference: ChEMBL document CHEMBL3244342, “Haloacetamido analogues of 2-amino-2-deoxy-D-glucose and 2-amino-2-deoxy-D-galactose. Syntheses and effects on the Friend murine erythroleukemia” (J Med Chem, 1978)
